Experimental data collected from several papers.
Each line is one published result; the experiments were not run side by side. pIC50: −log10 of the molar value.
Observed: cell growth or viability

The inhibition of Cc1cc(NC(=O)C=Cc2ccccc2)cc(-c2ccnc(N3CCOCC3)c2)c1 is reported as 17.7% (A549; MTT; 5 µM).
COc1cc2ncnc(N(C)c3ccc4c(c3)/C(=C/c3ccccc3)C(=O)N4C)c2cc1OC (mixture of isomers) gave a pIC50 of 5.49 (A549; MTT).
Cc1c(Cc2ccccc2)c(=O)oc2c(C)c(OCC(=O)NN=Cc3ccccc3)ccc12 has a viability of 42.1% (PC-3; MTT; 31.25 µg/mL).
For Cc1cccc(/C=C/C(=O)Nc2cccc(-c3ccnc(N4CCOCC4)c3)c2)c1, the inhibition was 29.4% (A549; MTT; 5 µM).
The viability of CCc1c(C)c2ccc(OCC=Cc3ccccc3)c(C)c2oc1=O is reported as 18.1% (PC-3; MTT; 250 µg/mL).
O=C(/C=C/c1cccc(F)c1)Nc1cc(-c2ccnc(N3CCC(O)CC3)c2)ccn1 has an inhibition of 62.4% (A549; MTT; 5 µM).
C=CCOc1ccc2c(C)c(CC)c(=O)oc2c1C has a viability of 99.7% (PC-3; MTT; 31.25 µg/mL).
With Cc1cc(NC(=O)C=Cc2ccccc2)cc(-c2ccnc(N3CCC(O)CC3)c2)c1 the inhibition was 37.6% (A549; MTT; 5 µM).
With CC(C)C[C@@H]1NC(=O)[C@@H](N(C)C(=O)[C@H](CC2CCC2)NC(=O)[C@@H]2C[C@@H](F)CN2C(=O)C2(C(F)(F)F)CC(F)(F)C2)CCCCNC(=O)C2(CC2)NC(=O)[C@H](Cc2cc(Cl)ccc2Cl)N(C)C1=O the GI50 was 0.032 µM (NCI-H1048; MTT; 5 days).
C=CC(=O)NC1CCN(c2ncc3ncnc(Nc4ccc(Oc5ccc6c(c5)ncn6C)c(C)c4)c3n2)CC1 gave a pIC50 of 7.24 (NCI-H2170).
COc1ccc(-c2cc(-c3ccc(OC)cc3)c3c(=O)[nH]c(=O)[nH]c3n2)cc1 has a pIC50 of 4.91 (PC-3; MTT; 48 h).
The viability of COc1cccc2c1C(=O)c1c(O)c3c(c(O)c1C2=O)C[C@@](O)(C(=O)CO)C[C@@H]3O[C@H]1C[C@H](N)[C@H](O)[C@H](C)O1 is reported as 12.4% (A549; MTT; 100 µg/mL; 48 h; serum-free).
With O=C(C=Cc1ccccc1)Nc1cc(-c2ccnc(N3CCOCC3)c2)ccn1 the inhibition was 76.7% (A549; MTT; 5 µM).
With COc1cccc2c1C(=O)c1c(O)c3c(c(O)c1C2=O)C[C@@](O)(C(=O)CO)C[C@@H]3O[C@H]1C[C@H](N)[C@H](O)[C@H](C)O1 the pIC50 was 5.19 (HUVEC; MTT; 24 h).
CC(=NNC(=O)COc1ccc2c(C)c(Cc3ccccc3)c(=O)oc2c1C)c1ccc(Br)cc1 has a viability of 14% (PC-3; MTT; 31.25 µg/mL).
The pIC50 of Cc1ccc(-c2cc(-c3ccc(Cl)cc3)c3c(=O)n(C)c(=O)n(C)c3n2)cc1 is reported as 4.93 (PC-3; MTT; 48 h).
With CCc1c(C)c2ccc(OCC(=O)NN=Cc3ccc([N+](=O)[O-])cc3)cc2oc1=O the viability was 5.32% (PC-3; MTT; 500 µg/mL).
O=C(C=Cc1ccccc1)Nc1cccc(-c2ccnc(N3CCC(CO)CC3)c2)c1 gave an inhibition of 59.1% (A549; MTT; 5 µM).
O=C(O)c1ccc2c(c1)nc(Nc1cccc(Cl)c1)c1ccncc12 gave a pIC50 of 5.51 (NCI-H522; crystal violet; 48 h).
O=C(C=Cc1ccccc1)Nc1cc(-c2ccnc(N3CCC(O)CC3)c2)ccn1 gave an inhibition of 73.1% (A549; MTT; 5 µM).
The pIC50 of Cc1nc(NC(=O)N2CCC[C@H]2C(N)=O)sc1-c1ccnc(C(C)(C)C(F)(F)F)c1 is reported as 4.95 (A549; MTT).
The pIC50 of Cc1ccc(-c2cc(-c3ccc(Cl)c(F)c3)c3c(=O)[nH]c(=O)[nH]c3n2)cc1 is reported as 4.67 (PC-3; MTT; 48 h).
Cc1c(Cc2ccccc2)c(=O)oc2c(C)c(OCC(=O)NN=Cc3ccco3)ccc12 gave a viability of 8.21% (PC-3; MTT; 500 µg/mL).
With COc1cc2ncnc(Nc3ccc4c(c3)/C(=C/c3ccccc3)C(=O)N4)c2cc1OC the pIC50 was 4.77 (A549; MTT).
C=CCNC(=S)NNC(=O)COc1ccc2c(C)c(CC)c(=O)oc2c1C gave a viability of 2.65% (PC-3; MTT; 1000 µg/mL).
Cc1nc(Nc2ccc3c(c2)/C(=C/c2ccccc2C)C(=O)N3C)c2ccccc2n1 gave a pIC50 of 4.67 (A549; MTT).
CCc1c(C)c2ccc(OCC(=O)NNC(=S)Nc3ccccc3)c(C)c2oc1=O has a viability of 4.76% (PC-3; MTT; 125 µg/mL).
With O=C(C=Cc1ccc(F)cc1)Nc1cc(-c2ccnc(N3CCC(O)CC3)c2)ccn1 the inhibition was 65.9% (A549; MTT; 5 µM).
